High-throughput results (PubChem)
Lung fibro prol: blocks proliferation of human lung fibroblasts; LL 47 human lung fibroblast viability, ATP luminescence; stronger effect = lower value; viability, % at 10 µM; 85,000 tested, 1.1% active;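 active means viability at or below 50% in the single dose screen; inactive means viability above 50%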;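 further: compound exposure lasted 72 h before the ATP readout; 100% = median luminescence of untreated cell-only wells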
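Test system: LL 47 human lung fibroblasts; Quantity: 1,150 cells/well; Buffer or medium: IMEM plus 15% FBS; Dosing: tenfold compound dosing solution, DMSO at 0.1%; Timing: overnight cell rest, 72 h compound treatment at 37 °C; Detection: ATP-based CellTiter-Glo luminescent readout; Read-out basis: viability percentage against median untreated-cell control; Controls: cell-only wells, no compound.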
HUVEC prolif 384: inhibitors of human endothelial cell proliferation; HUVEC proliferation, CellTiter-Glo luminescence, 72 h; stronger effect = lower value; viability, % at 10 µM (by protocol); 86,000 tested, 1.1% active;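 active means viability at or below 30%; inactive means viability above 30%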;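 further: 100% = median luminescence of DMSO-only cell control wells on each plate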
H69AR inhibit: blocks growth of human H69AR lung tumor cells | H69AR lung tumor viability, ATP luminescence, 72 h; stronger effect = lower value | viability, % at 10 µM | 85,000 tested, 6% active | AID 598;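 active means viability at or below 40%; inactive means viability above 40%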;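 further: multidrug resistant small cell line overexpressing MRP-1 efflux transporter; 100% = mean luminescence of untreated control wells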
HCT116 bCat-KO: beta-catenin-lacking colon tumor cell growth suppression; HCT116 beta-catenin knockout viability, CellTiter-Glo, 60 h; stronger effect = lower value; viability, % at 10 µM; 140,000 tested, 1.5% active;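 active means viability at or under a set limit, the compound median less 4 SD, cut at about 6% in these data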;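 further: 0% = Hyamine 1622 control at 20 µM and 100% = untreated cell control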
Cav32 inh: human Cav3.2 channel inhibition, primary screen. B-score at 10 µM. 100,000 tested, 4% active. O95180. Cav3.2-expressing cells, Fluo-4 calcium fluorescence FDSS; stronger effect = lower value. AID 449739;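 active means single-dose well whose peak fluorescence ratio is a statistical outlier from its plate by either plate-standardised score or position-corrected B-score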
PTEN del growth: suppresses growth of cells with PTEN deletion; HCT116 PTEN-null viability, CellTiter-Glo, 60 h; stronger effect = lower value; viability, % at 10 µM; 140,000 tested, 1.2% active; AID 827;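 active means viability at or below a set limit, 4 SD under the median of all tested compounds, cut at about 3.7% in these data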;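 further: PTEN knockout HCT116 line with beta catenin targeted HCT116 as companion control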
Starred values were filed as active, the others as inactive; · = not tested or not shown. Most compounds without a hit are left out; they make up all but 7.1% or so of the library.

SMILES | Lung fibro prol | HUVEC prolif 384 | H69AR inhibit | HCT116 bCat-KO | Cav32 inh | PTEN del growth
COc1cc2c3c(c1)-c1c(sn(-c4cc(OC)ccc4OC)c1=S)C(C)(C)N3C(=O)C2=O | 101 | 51 | 3.9* | 2.4* | 0.46 | 1.2*
Cc1ccc(C)c(NC(=O)c2ccccc2O)c1 | 97 | 81 | 19* | 82 | -2.7 | 81
COc1cc2c(cc1OC)C(c1ccc(-c3cc(Cl)ccc3Cl)o1)=NCC2 | 84 | 77 | 56 | 7 | -0.33 | 3.3*
O=C(CSc1nnc(-c2ccc3c(c2)OCO3)n1-c1ccccc1)c1ccccc1 | · | · | · | 93 | · | 51
CCCCCCc1nc2ccccc2c(=O)n1NC(=O)c1c(O)c2c(n(CC(C)C)c1=O)CCCC2 | 71 | 85 | 62 | 19 | -2.7 | 21
Cc1ccccc1CS(=O)(=O)CCC(=O)NCCCN1CCN(c2ccccc2F)CC1 | 102 | 85 | 83 | 86 | 0.29 | 88
CCOC(=O)N1CCN(S(=O)(=O)c2ccc(C(=O)Nc3nc4c(s3)CC(C)CC4)cc2)CC1 (centres undefined) | 7.7* | 17* | 7.5* | 1.5* | · | 1.2*
Cc1ccc(-c2noc(CSc3nnc(Cc4ccccc4)n3-c3cccc(C)c3)n2)cc1 | 104 | 89 | 20* | 66 | -3.3 | 66
CN(CC(=O)OCC(=O)NCc1ccccc1)S(=O)(=O)c1ccc(Cl)cc1 | · | · | · | 94 | · | 87
COc1ccc(CCN2C(=O)CC(N3CCN(c4ccccn4)CC3)C2=O)cc1OC (centres undefined) | 100 | 95 | 90 | 94 | 0.39 | 103
COc1ccc(-c2[nH]ncc2-c2ccc(Cl)cc2)c(O)c1 | 88 | 52 | 14* | 89 | -0.87 | 72
CC(C)c1cc(=O)oc2c3c4c(cc12)CCCN4CCC3 | 72 | 82 | 71 | 80 | -3.9* | 70
CC12CCC(C(=O)NNc3ccc([N+](=O)[O-])cc3)(CC1=O)C2(C)C (centres undefined) | · | · | · | 96 | · | 104
CCOC(=O)C1CCN(C(=O)CCCN2C(=O)c3ccccc3C2=O)CC1 | 96 | 86 | 101 | 102 | · | 103
CCc1nc(N2CCCCC2C)c2oc3ccccc3c2n1 (centres undefined) | 68 | 44 | 22* | 26 | -1.4 | 34
Cc1ccc(-c2nnc(N3CCN(C(=O)CSc4ncn[nH]4)CC3)c3ccccc23)cc1 | 2.9* | 105 | 76 | 41 | 2.8 | 47
CCC(CC)C1C(C#N)=C(N)Oc2n[nH]c(-c3ccccc3)c21 (centres undefined) | 76 | 71 | 36* | 82 | 0.43 | 86
Cc1cccc(S(=O)(=O)Nc2cccc(-c3cn4ccsc4n3)c2)c1 | · | · | · | 96 | -1.2 | 90
CCOc1ccc(C2C=C(c3ccc(C)cc3)Nc3ncnn32)cc1 (centres undefined) | 91 | 90 | 79 | 97 | -1.6 | 84
Cc1ccc(CSc2nnc(-c3cccnc3)n2N)cc1 | 105 | 103 | 83 | 89 | · | 84
Cc1cc(C)n(-c2nc(NC(C)C)nc(NC(C)C)n2)n1 | · | · | · | 42 | 1.2 | 57
O=C(OC1Cn2c(=O)ccc(=O)n2C1)c1ccccc1 | · | · | · | 95 | · | 99
Cc1cccc2sc(NNC(=O)c3ccc(S(=O)(=O)N4CCCC(C)C4)cc3)nc12 (centres undefined) | · | · | · | 1.9* | · | 4
CC1CCN(C(=S)c2cn(Cc3ccccc3F)c3ccccc23)CC1 | · | · | · | 79 | -6.5* | 75
CCN1CCN(c2ncnc3c2oc2nc(C(C)C)c4c(c23)CCC4)CC1 | 98 | 88 | 64 | · | · | ·
SMILES | Lung fibro prol | HUVEC prolif 384 | H69AR inhibit | HCT116 bCat-KO | Cav32 inh | PTEN del growth
O=[N+]([O-])c1ccc(N/N=C/c2ccc[nH]2)cc1 | · | · | · | 61 | · | 77
CCOC(=O)c1cnc(SCc2nc(N)nc(Nc3ccc(C)cc3)n2)nc1N | 76 | 97 | 35* | 43 | -4.2 | 41
Cc1ccc2[nH]c(=O)c(CN(CCc3ccccc3)Cc3nnnn3CC3CCCO3)cc2c1 (centres undefined) | 98 | 75 | 58 | 80 | -3.6* | 70
Cc1ccccc1NC1c2ccccc2C(=O)N1Cc1ccco1 (centres undefined) | 91 | 91 | 87 | 83 | -1.4 | 76
CCCn1c(CN(Cc2ccccc2)Cc2ccccc2)nc2c1c(=O)n(C)c(=O)n2C | 93 | 77 | 74 | 71 | -4.4* | 70
N=c1n(CCN2CCOCC2)c2ccccc2n1CC(=O)c1ccc(Cl)c(Cl)c1 | 82 | 70 | 0.9* | 63 | -4.7* | 66
Cc1ccc(S(=O)(=O)Oc2ccccc2/C=N/NC(=O)c2c(Cl)cnn2C)cc1 | 98 | 86 | 33* | 88 | -8.9* | 85
O=C(Nc1ccccc1)c1nnn(Cc2ccccc2)c1NC(=O)C(F)(F)F | 103 | 95 | 93 | 95 | -8.4* | 92
CCCC[n+]1ccn(C2=C([O-])c3ccccc3C(=O)/C2=N\S(=O)(=O)c2ccc(Br)cc2)c1 | · | · | · | 37 | · | 48
CCOC(=O)c1ccccc1NC(=O)CSc1nnc(COc2ccccc2C)n1C | 99 | 99 | 89 | 93 | -4.6* | 83
COc1c(OC(C)=O)ccc(/C=C/c2ccc3cccc(OC)c3n2)c1[N+](=O)[O-] | · | · | · | 58 | · | 64
O=C(O)C1CC(=O)N(c2ccc(OCc3ccc(Cl)cc3Cl)cc2)C1 (centres undefined) | 104 | 73 | 95 | 3.3* | 0.23 | 3.2*
Cc1ccc(C(c2nnnn2C(C)(C)C)N(Cc2ccco2)Cc2cccs2)cc1 (centres undefined) | 93 | 95 | 67 | 66 | -5.1* | 66
COc1ccc(N(C(=O)c2ccco2)C(C(=O)NC2CCCC2)c2ccc(N(C)C)cc2)cc1 (centres undefined) | 90 | 93 | 77 | 80 | -3.5* | 79
O=C1N/C(=N\N=C\c2cccs2)SC1Cc1cccc(Cl)c1Cl (centres undefined) | · | · | · | 16 | · | 15
O=C(c1ccco1)n1nc(-c2ccc(Cl)cc2)nc1NCc1ccco1 | 82 | 41 | 36* | 67 | -0.42 | 79
CN(C)S(=O)(=O)c1ccc2nnn(OCC(=O)NC34CC5CC(CC(C5)C3)C4)c2c1 | · | · | · | 84 | · | 80
O=C(O)c1ccc2noc(-c3ccccc3)c2c1 | 107 | 87 | 86 | 109 | 1.5 | 104
CCOC(=O)CSc1nc2cc(OCC)ccc2cc1C#N | 102 | 63 | 31* | 92 | -0.46 | 87
Cc1cc(C)cc(-n2nnc(C(=O)NCc3ccccc3Cl)c2N)c1 | · | 84 | 99 | 93 | -0.49 | 101
CC(C)CCCC(C)NS(=O)(=O)Cc1ccccc1 (centres undefined) | 108 | 98 | 110 | 96 | -3.6 | 91
COc1ccc(OCCn2c(NC(=O)c3ccco3)nc3ccccc32)cc1 | 59 | 78 | 39* | 63 | -0.55 | 38
C=CCSc1nc(=O)n2cccc(C)c2n1 | · | · | · | 96 | -0.017 | 94
CC(=O)OC(c1nc2ccccc2c(=O)n1C1CC2(OC1=O)c1ccccc1N1C(=O)C(C)(C)N(O)C12)C(C)C (centres undefined) | · | · | · | · | -0.44 | ·
